According to ChEMBL document CHEMBL1122496, “A new class of nonhormonal pregnancy-terminating agents. Synthesis and contragestational activity of 3,5-diaryl-s-triazoles” (J Med Chem, 1983):

Experiments:
[1] = test system: Cricetinae gen. sp.; assay: Pregnancy-terminating activity in hamster when administered sc; assay type: functional
[2] = test system: Cricetinae gen. sp.; assay: Pregnancy-terminating activity in hamster when administered perorally; assay type: functional, Cricetulus griseus; conditions: po
[3] = test system: Rattus norvegicus; assay: Pregnancy-terminating activity in rat when administered sc; assay type: functional
Summary of the method: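 Pregnant rats were dosed once daily for 5 consecutive days, from day 6 to day 10. Compound was given in sesame oil containing 20% benzyl benzoate to groups of 5–30 animals at three to six dose levels.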

[4] = test system: Rattus norvegicus; assay: Pregnancy-terminating activity in rat when administered po; assay type: functional
[5] = Solubility in sesame oil containing 20% of benzyl benzoate; assay type: physicochemical
[6] = test system: Rattus norvegicus; assay: Pregnancy-terminating activity in Rat when administered sc; assay type: functional
Summary of the method: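 Pregnant rats were dosed once daily for 5 consecutive days, from day 6 to day 10. Compound was given in sesame oil containing 20% benzyl benzoate to groups of 5–30 animals at three to six dose levels. ED50 is the dose that terminated pregnancy in 50% of the animals.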

[7] = Cricetinae gen. sp., sc, read-out: ED50

SMILES | ED50 [1, 7] | ED50 [2] | further results
COc1cccc(-c2n[nH]c(-c3cc(OC)ccc3C)n2)c1 | 1 mg/kg | – | –
Cc1ccccc1-c1n[nH]c(-c2ccccc2Cl)n1 | 15 mg/kg | – | –
COc1ccc(-c2n[nH]c(-c3ccccc3)n2)c(C)c1 | > 10 mg/kg | – | –
Cc1cccc(-c2n[nH]c(-c3ccccc3C)n2)c1 | 4 mg/kg | – | –
COc1cccc(-c2n[nH]c(-c3ccc(Cl)cc3C)n2)c1 | 0.04 mg/kg | 5 mg/kg | ED50 [3]: 0.5 mg/kg; ED50 [4]: > 10 mg/kg
CCc1ccccc1-c1n[nH]c(-c2ccc3c(c2)OCO3)n1 | 0.03 mg/kg | 3 mg/kg | ED50 [3]: 0.6 mg/kg; ED50 [4]: ~20 mg/kg
C=CCOc1cccc(-c2nc(-c3ccccc3CC)n[nH]2)c1 | 0.12 mg/kg | 5 mg/kg | –
Cc1ccc(-c2n[nH]c(-c3ccccc3)n2)cc1 | > 20 mg/kg | – | –
Cc1ccccc1-c1n[nH]c(-c2cccc(C(F)(F)F)c2)n1 | 0.6 mg/kg | > 20 mg/kg | –
CCOc1cccc(-c2n[nH]c(-c3ccccc3C)n2)c1 | 0.06 mg/kg | 5 mg/kg | –
Cc1ccc(-c2n[nH]c(-c3ccccc3C)n2)cc1 | 20 mg/kg | – | –
COc1cccc(-c2n[nH]c(-c3ccccc3C(C)C)n2)c1 | 4 mg/kg | 10 mg/kg | –
Cc1ccc(-c2n[nH]c(-c3ccccc3)n2)c(C)c1 | 0.2 mg/kg | > 5 mg/kg | –
COc1cccc(-c2n[nH]c(-c3ccc(C)cc3)n2)c1 | 7 mg/kg | – | –
Cc1ccccc1-c1n[nH]c(-c2ccccc2C)n1 | 0.7 mg/kg | > 10 mg/kg | –
COc1cccc(-c2n[nH]c(-c3cc(Cl)ccc3C)n2)c1 | 0.35 mg/kg | – | –
COc1cccc(-c2n[nH]c(-c3cc(C)ccc3C)n2)c1 | 2.5 mg/kg | – | –
c1ccc(-c2n[nH]c(-c3ccccc3)n2)cc1 | 6 mg/kg | 10 mg/kg | –
Cc1ccccc1-c1n[nH]c(-c2cccc(Cl)c2)n1 | 0.6 mg/kg | > 20 mg/kg | –
CC(C)c1ccccc1-c1n[nH]c(-c2ccccc2)n1 | 10 mg/kg | – | –
COc1ccccc1-c1n[nH]c(-c2ccccc2C)n1 | 0.5 mg/kg | > 5 mg/kg | –
CCCCc1ccccc1-c1n[nH]c(-c2ccccc2)n1 | 17 mg/kg | – | –
COc1cccc(-c2n[nH]c(-c3ccccc3C)n2)c1 | 0.08 mg/kg | 5 mg/kg | –
CCc1ccccc1-c1n[nH]c(-c2ccccc2)n1 | 0.15 mg/kg | 5 mg/kg | –
Cc1ccccc1-c1n[nH]c(-c2ccccc2)n1 | 0.3 mg/kg | 10 mg/kg | Solubility [5]: > 100 mg/mL; ED50 [6]: 2 mg/kg; ED50 [1]: 0.3 mg/kg; ED50 [3]: 2 mg/kg; ED50 [4]: 50 mg/kg
COc1cccc(-c2nc(-c3ccc(OC)cc3C)n[nH]2)c1 | 0.2 mg/kg | > 5 mg/kg | –
